Article PMC11410521 (Biochemical pharmacology, 2024)
Several values for one entry are separate records, joined by “and”; a condition that tells them apart may be missing. Equal values may be shown once. Read-outs that look alike come from different tables or passages of the source.

Experiments:
[1] = system: human liver microsomes from six individual liver donors; type: in vitro ADME; settings: for inhibition of M3 formation in donor HL-109: HL-109: low CYP2C19 activity, high CYP3A activity, no CYP3A5 expression
Procedure, shortened: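 HLMs from six donors (2 CYP3A5 expressors, 4 non-expressors), 1 mg/mL, were preincubated 10 min with 0.5 μM CYP3cide plus 1 mM NADPH, with a methanol vehicle control. They were diluted 40-fold to 0.025 mg/mL in buffer with 1 mM NADPH, then 2 μM THC was added. Reactions ran 2 min before quench and LC-MS/MS. % activity remaining was normalised to vehicle, in duplicate.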

human FABP1 [2] = target: T1, human FABP1 (Homo sapiens, UniProt P07148); assay: DAUDA displacement assay of cannabinoid binding to FABP1
T1 sequence (P07148 1-127): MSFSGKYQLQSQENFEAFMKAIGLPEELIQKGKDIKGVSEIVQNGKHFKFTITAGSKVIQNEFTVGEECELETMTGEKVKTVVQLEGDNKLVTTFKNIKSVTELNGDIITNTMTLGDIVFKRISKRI
Procedure, shortened: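 Purified human FABP1, protein quantified by BCA and held on ice in gel filtration buffer with 0.5 mM DTT, titrated with test cannabinoid displacing DAUDA. Fluorescence spectra scanned at 600 nm/min, PMT 800 V. Bound-DAUDA signal extracted by singular value decomposition. Kd from ternary binding model fit; EC50 from three-parameter dose-response fit. Mean ± SD, three days, ≥2 protein batches.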

[3] = system: HLMs and recombinant CYP2C9; settings: cited from earlier work; for Km: in HLM
recombinant CYPs = assay: THC metabolite formation by a panel of recombinant CYPs; type: in vitro ADME, human; settings: 10 μM THC
Procedure, shortened: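 Individual recombinant CYPs (10 pmol/mL) across a twelve-enzyme panel were preincubated 5 min at 37 °C with 10 μM THC in 100 mM potassium phosphate pH 7.4. Reactions were started with 1 mM NADPH and ran 15 min, then were quenched with acetonitrile/1% formic acid containing 11-OH-THC-d3 and analysed by LC-MS/MS. Relative formation was the metabolite/internal-standard peak-area ratio; peaks below S/N 5 were not quantified.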

[4] = system: human liver microsomes from three individual donors; assay: Impact of FABP1 on THC metabolism in HLMs from individual donors; type: in vitro ADME; settings: HLM incubations
CYP2C19 = assay: THC incubations with recombinant CYP2C19 in the presence and absence of FABP1; type: in vitro ADME, human; settings: human
Procedure, shortened: (§1)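 Recombinant CYP2C19 (Supersomes) at 1 nM (0.013 mg/mL microsomal protein), with nominal THC 0.02–1.0 μM, ±20 μM FABP1 added before 5 min preincubation at 37 °C. Started with 1 mM NADPH, 2 min, with a no-NADPH control, then quench and LC-MS/MS. Matched ±FABP1 pairs. Michaelis-Menten fits against free THC from bead measurements, with a mass-balance calculation when FABP1 was present. Replicates on separate days.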

recombinant CYP2C19 = assay: as above; type: in vitro ADME, human
Procedure, shortened: as §1

[5] = cited from earlier work
[6] = Kinetics of THC metabolite formation in pooled human liver microsomes; type: in vitro ADME; settings: human, pooled human liver microsomes, pooled HLMs 0.1 mg/mL
Procedure, shortened: (§2)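 Pooled HLMs at 0.1 mg/mL with nominal THC 0.05–5 μM in 100 mM potassium phosphate pH 7.4. After 5 min preincubation at 37 °C, 1 mM NADPH was added and reactions ran 2 min, within time linearity. Quench was acetonitrile/1% formic acid with 11-OH-THC-d3, then LC-MS/MS. Michaelis-Menten fits used bead-measured free THC; linear fits gave CLint,u where saturation was absent. Three days, duplicates.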

[7] = system: pooled human liver microsomes; assay: as above; type: in vitro ADME; settings: pooled HLMs 0.1 mg/mL; mean ± SD, 3 days
Procedure, shortened: as §2

[8] = THC unbound fraction in human liver microsome incubations; type: in vitro ADME; settings: pooled liver microsomes, pH 7.4
Procedure, shortened: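 Magnetic silica beads (200 μL), washed three times, were pre-equilibrated 30 min on ice with HLM protein at incubation concentration in 0.5 mL buffer. THC was added at each nominal kinetic concentration and incubated 30 min at 37 °C with shaking, then cooled 5 min. Total and supernatant samples were quenched and measured by LC-MS/MS; fu = Cfree/Ctotal.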

human FABP1 [9] = target: T1, human FABP1; settings: read-out: Kd previously reported; cited from earlier work
[10] = cited from earlier work; remark: listed apart in the source
CYP2C9 = assay: THC incubations with recombinant CYP2C9 in the presence and absence of FABP1; type: in vitro ADME, human; settings: human
Procedure, shortened: (§3)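 Recombinant CYP2C9 (Supersomes) at 1 nM (0.0016 mg/mL microsomal protein), with seven nominal THC concentrations of 10–640 nM in pH 7.4 phosphate buffer, ±20 μM FABP1 added before 5 min preincubation at 37 °C. Started with 1 mM NADPH, 1 min, with a no-NADPH control. Quench was acetonitrile/formic acid with 11-OH-THC-d3, then LC-MS/MS. Km,u and kcat came from Michaelis-Menten fits against free THC; matched pairs, separate days.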

recombinant CYP2C9 = assay: as above; type: in vitro ADME, human; settings: recombinant CYP2C9, absence of FABP1
Procedure, shortened: as §3

recombinant CYP3A4 = assay: THC incubations with recombinant CYP3A4 in the presence and absence of FABP1; type: in vitro ADME, human
Procedure, shortened: (§4)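 Recombinant CYP3A4 (Supersomes) at 0.625 nM (0.004 mg/mL microsomal protein), with seven nominal THC concentrations of 0.156–3.75 μM, ±20 μM FABP1 added before 5 min preincubation at 37 °C. Started with 1 mM NADPH, 1 min, with a no-NADPH control, then LC-MS/MS. M4 data were fitted to an allosteric sigmoidal model (K0.5, h); other metabolites used Michaelis-Menten fits, against free THC; matched pairs.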

CYP3A4 = assay: as above; type: in vitro ADME, human; settings: human
Procedure, shortened: as §4

[11] = THC unbound fraction in incubations with recombinant CYPs; type: in vitro ADME; settings: human, recombinant CYP3A4 microsomes (Supersomes), pH 7.4
Procedure, shortened: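 Magnetic silica beads (50 μL), washed three times, were pre-equilibrated 30 min on ice with recombinant CYP at incubation protein concentration in 0.2 mL buffer. THC was added at each nominal kinetic concentration and incubated 30 min at 37 °C with shaking, then cooled 5 min at room temperature. Total and supernatant THC were measured by LC-MS/MS; fu = Cfree/Ctotal.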

[12] = THC depletion, 500 nM nominal, 0.2% BSA
[13] = recombinant CYP3A4, absence of FABP1, allosteric sigmoidal model

For `CCC1(c2ccccc2)NC(=O)N(Cc2ccccc2)C1=O` (single isomer, unassigned; (+)) [Benzylnirvanol, (+)-N-3-benzylnirvanol], the “inhibition of M3 formation in donor HL-109” value [1] was “no impact”.
For `CCCCC/C=C\C/C=C\C/C=C\C/C=C\CCCC(=O)OC(CO)CO` [2AG, 2-arachidonoylglycerol], the EC50 (human FABP1 [2]) was 180 ± 20 nM and the Kd (human FABP1 [2]) was 60 ± 40 nM.
For `CCCCC/C=C\C/C=C\C/C=C\C/C=C\CCCC(=O)NCCO` [AEA, anandamide], the EC50 (human FABP1 [2]) was 310 ± 140 nM.
With `C=C(C)[C@@H]1CCC(C)=C[C@H]1c1c(O)cc(CCCCC)cc1O` [CBD, cannabidiol] the EC50 (human FABP1 [2]) was 920 ± 70 nM.
With `Cc1ccc(-c2c(-c3nn(C)c4ncnc(N5CC[C@H](N6CCCCC6)C5)c34)cnn2C)cc1` [CYP3cide] the “inhibition of M4 formation in donors without CYP3A5 expression” value ([1]; CYP3cide 0.5 μM) was roughly 100% and the “inhibition of M3 formation in donor HL-109” value [1] was roughly 100%.
In the case of `CCCCCc1cc(O)c2c(c1)OC(C)(C)[C@@H]1CCC(C)=C[C@@H]21` [THC, Δ9-tetrahydrocannabinol], the “THC metabolic clearance in pooled HLMs assigned to CYP2C9” value [3, 12] is listed as 91% and > 90%, the “THC metabolic clearance in pooled HLMs assigned to CYP2D6” value [3, 12] is listed as 9% and the Km ([3]; read-out: unbound Km (Km,u) for 11-OH-formation) is listed as 8 nM. For the same molecule, the Km ([3]; read-out: unbound Km (Km,u) for THC depletion) was 7 nM, the “velocity of 11-OH-THC formation by CYP2C9 and CYP2C19 relative to CYP2D6” value (recombinant CYPs) was ~ 3 fold and the “velocity of 11-OH-THC formation by CYP2C9 and CYP2C19 relative to other CYPs” value (recombinant CYPs) was greater than 10 fold. The “decrease in free concentrations of THC by FABP1 binding” value ([4]; 2 μM THC, 20 μM FABP1 vs absence) was 86%, the “free THC in the absence of FABP1” value ([4]; 2 μM nominal THC) was 14 nM and the “free THC in the presence of FABP1” value ([4]; 2 μM nominal THC, 20 μM FABP1) was 2 nM. It also gave a Km at 2 min (CYP2C19; recombinant CYP2C19 (Supersomes) with 20 μM FABP1, Km,u + FABP1, 11-OH-THC formation, recombinant CYP2C19, 20 μM FABP1) of 5.2 ± 0.64 nM, a Km at 2 min (CYP2C19; recombinant CYP2C19 (Supersomes) with 20 μM FABP1, Km,u + FABP1, M3 formation, recombinant CYP2C19, 20 μM FABP1) of 4.7 ± 0.72 nM and a Km at 2 min (CYP2C19; recombinant CYP2C19 (Supersomes), Km,u −FABP1, 11-OH-THC formation, recombinant CYP2C19, absence of FABP1) of 2.2 nM. For the same molecule, the Km at 2 min (CYP2C19; recombinant CYP2C19 (Supersomes), Km,u −FABP1, M3 formation, recombinant CYP2C19, absence of FABP1) was 2.2 nM, the “kcat + FABP1, 11-OH-THC formation” value (recombinant CYP2C19; recombinant CYP2C19, 20 μM FABP1) was 8.0 ± 2.0 min⁻¹ and the “kcat −FABP1, 11-OH-THC formation” value (recombinant CYP2C19; recombinant CYP2C19, absence of FABP1) was 14 min⁻¹ and 14 ± 0.68 min⁻¹. The “dose recovered in urine and feces” value ([5]; after iv administration) was “less than 1%”, the “THC exposure (AUC) in CYP2C9*3/*3 carriers compared to CYP2C9*1/*1 carriers” value ([5]; after oral dosing) was 3 fold and the hepatic extraction ratio [5] was “around 0.8”. For the same molecule, the “increase of AUC of THC when co-administered with ketoconazole” value [5] was ~ 80%, the “contribution of CYP2C9 to THC clearance (fraction metabolized)” value ([5]; estimated from AUC in CYP2C9 genotypes) was “about 70%” and the “THC exposure on co-administration of rifampicin” value ([5]; oral dosing of THC) was “decreases THC exposure”. It also gave a Km at 2 min ([6]; Km,unbound of M2 formation, free THC concentrations) greater than 45 nM, a Km at 2 min ([6]; Km,unbound of M3 formation, free THC concentrations) greater than 45 nM and a Km at 2 min ([6]; Km,unbound of M4 formation, no saturation, linear) greater than 45 nM. For the same molecule, the “Vmax of 11-OH-THC formation” value [7] was 521 ± 53 pmol/min/mg HLM, the fraction unbound at 30 min [8] was 0.015 ± 0.001 and the Kd (human FABP1 [9]) was 2900 nM. For the same molecule, the “blood to plasma ratio” value [10] was 0.67, the “plasma protein binding fu” value ([10]; plasma) was 0.01 and the Km at 1 min (CYP2C9; recombinant CYP2C9 (Supersomes) with 20 μM FABP1, Km,u + FABP1, 11-OH-THC formation, recombinant CYP2C9, 20 μM FABP1) was greater than 20 nM. The Km at 1 min (CYP2C9; recombinant CYP2C9 (Supersomes), Km,u −FABP1, 11-OH-THC formation, recombinant CYP2C9, absence of FABP1) was 0.8 nM, the Km (recombinant CYP2C9; read-out: Km,u −FABP1, 11-OH-THC formation) was 0.77 ± 0.16 nM and the “kcat −FABP1, 11-OH-THC formation” value (recombinant CYP2C9) was 12 min⁻¹ and 12 ± 0.87 min⁻¹. For the same molecule, the EC50 (human FABP1 [2]) was 220 ± 130 nM, the “M3 formation by recombinant CYP3A4 in the presence of FABP1” value (recombinant CYP3A4; 20 μM FABP1) was “completely abolished” and the “K0.5,u −FABP1, M4 formation” value (recombinant CYP3A4; [13]) was 43 ± 25 nM. The “hill slope (h), M4 formation” value (recombinant CYP3A4; [13]) was 1.4 ± 0.5, the Km at 1 min (CYP3A4; recombinant CYP3A4 (Supersomes) with 20 μM FABP1, Km,u + FABP1, M2 formation, recombinant CYP3A4, 20 μM FABP1) was greater than 20 nM and the Km at 1 min (CYP3A4; recombinant CYP3A4 (Supersomes) with 20 μM FABP1, Km,u + FABP1, M4 formation, recombinant CYP3A4, 20 μM FABP1) was greater than 20 nM. The Km at 1 min (CYP3A4; recombinant CYP3A4 (Supersomes), Km,u of the other three major metabolites, formed mainly by recombinant CYP3A4/5) was greater than 10 nM, the Km at 1 min (CYP3A4; recombinant CYP3A4 (Supersomes), Km,u −FABP1, M2 formation, recombinant CYP3A4, absence of FABP1) was 29 ± 19 nM and the Km at 1 min (CYP3A4; recombinant CYP3A4 (Supersomes), Km,u −FABP1, M3 formation, recombinant CYP3A4, absence of FABP1) was 18 ± 13 nM. For the same molecule, the fraction unbound at 30 min [11] was 0.15 ± 0.02.
